The source made the active and inactive calls. The calls are words filed in the database; no cut-off is given here.
Experiments:
[1] = target: T1, NAD-dependent protein deacylase sirtuin-6 (Homo sapiens, UniProt Q8N6T7); assay: Activation of N-terminal his-tagged human SIRT6 expressed in Escherichia coli M15 [pREP4] assessed as increase in deacetylation activity incubated for 2 hrs using Ac-RYQK(Ac)-AMC substrate by HPLC analysis
[2] = target: T1, NAD-dependent protein deacylase sirtuin-6; assay: Activation of N-terminal his-tagged human SIRT6 expressed in Escherichia coli M15 [pREP4] assessed as increase in peptide demyristoylation incubated for 120 mins using Ac-EALPKK(Myr)-AMC substrate by HPLC analysis
Outline: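 SIRT6 (10 μM) incubated with 100 μM Ac-EALPKK(Myr)-AMC, 3 mM NAD⁺ in assay buffer, with DMSO or 25 μM compound, 37 °C for 2 h. Quenched with 100 mM HCl/160 mM acetic acid at 37 °C for 30 min, centrifuged, supernatant analysed by reverse-phase C18 HPLC, water/acetonitrile with 0.1% TFA.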

[3] = target: T1, NAD-dependent protein deacylase sirtuin-6; assay: Activation of N-terminal his-tagged human SIRT6 expressed in Escherichia coli M15 [pREP4] assessed as increase in peptide demyristoylation at 20 uM incubated for 120 mins using Ac-EALPKK(Myr)-AMC substrate by FDL assay relative to control
Outline: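 Demyristoylation: 1 µM recombinant SIRT6 preincubated with compound for 20 min at 37 °C in 50 mM Tris-HCl pH 8.0, BSA 1 mg/mL, 1 mM DTT, with 10 µM Ac-EALPKK(Myr)-AMC. Started with 1 mM NAD and run 120 min at 37 °C. Developed 120 min at 37 °C with 5 mg/mL trypsin/8 mM nicotinamide. Fluorescence read. Mean ± s.d., triplicate wells, three independent experiments.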

Histone deacetylase 7 = Histone deacetylase 7 (Homo sapiens, UniProt Q8WUI4); assay: Inhibition of HDAC7 (unknown origin) by FDL assay
Histone deacetylase 7, sequence (Q8WUI4 whole entry): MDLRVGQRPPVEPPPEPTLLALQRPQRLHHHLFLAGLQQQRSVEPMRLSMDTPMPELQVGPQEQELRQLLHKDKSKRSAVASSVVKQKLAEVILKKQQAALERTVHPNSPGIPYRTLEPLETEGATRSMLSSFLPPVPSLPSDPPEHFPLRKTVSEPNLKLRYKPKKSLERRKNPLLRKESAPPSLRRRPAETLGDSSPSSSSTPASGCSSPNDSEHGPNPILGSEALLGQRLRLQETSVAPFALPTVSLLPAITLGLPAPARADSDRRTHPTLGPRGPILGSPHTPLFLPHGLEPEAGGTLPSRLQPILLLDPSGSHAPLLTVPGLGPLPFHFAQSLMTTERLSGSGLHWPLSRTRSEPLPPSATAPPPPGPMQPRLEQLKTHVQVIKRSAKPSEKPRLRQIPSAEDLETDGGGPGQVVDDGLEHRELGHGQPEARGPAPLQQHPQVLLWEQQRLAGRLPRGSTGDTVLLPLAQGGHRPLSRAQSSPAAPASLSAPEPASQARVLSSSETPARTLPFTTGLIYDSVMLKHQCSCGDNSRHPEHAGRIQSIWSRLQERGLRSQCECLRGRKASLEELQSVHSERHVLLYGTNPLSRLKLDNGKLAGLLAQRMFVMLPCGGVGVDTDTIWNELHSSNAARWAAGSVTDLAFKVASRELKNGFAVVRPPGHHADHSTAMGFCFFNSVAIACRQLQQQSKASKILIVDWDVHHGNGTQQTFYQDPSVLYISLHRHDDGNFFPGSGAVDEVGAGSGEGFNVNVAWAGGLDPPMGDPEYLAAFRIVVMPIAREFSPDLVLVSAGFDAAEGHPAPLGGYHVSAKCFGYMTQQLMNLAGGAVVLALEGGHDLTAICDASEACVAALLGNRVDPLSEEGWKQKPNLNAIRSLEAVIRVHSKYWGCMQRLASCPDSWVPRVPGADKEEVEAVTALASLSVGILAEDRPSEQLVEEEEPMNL
Outline: (§1)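 Selectivity testing by FDL assay at concentrations up to 200 µM. SIRT1-2 assays run by an outside contract provider. Values reported as IC50.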

[4] = target: NAD-dependent protein deacetylase sirtuin-1 (Homo sapiens, UniProt Q96EB6); assay: Inhibition of SIRT1 (unknown origin) by FDL assay
NAD-dependent protein deacetylase sirtuin-1, sequence (Q96EB6 whole entry): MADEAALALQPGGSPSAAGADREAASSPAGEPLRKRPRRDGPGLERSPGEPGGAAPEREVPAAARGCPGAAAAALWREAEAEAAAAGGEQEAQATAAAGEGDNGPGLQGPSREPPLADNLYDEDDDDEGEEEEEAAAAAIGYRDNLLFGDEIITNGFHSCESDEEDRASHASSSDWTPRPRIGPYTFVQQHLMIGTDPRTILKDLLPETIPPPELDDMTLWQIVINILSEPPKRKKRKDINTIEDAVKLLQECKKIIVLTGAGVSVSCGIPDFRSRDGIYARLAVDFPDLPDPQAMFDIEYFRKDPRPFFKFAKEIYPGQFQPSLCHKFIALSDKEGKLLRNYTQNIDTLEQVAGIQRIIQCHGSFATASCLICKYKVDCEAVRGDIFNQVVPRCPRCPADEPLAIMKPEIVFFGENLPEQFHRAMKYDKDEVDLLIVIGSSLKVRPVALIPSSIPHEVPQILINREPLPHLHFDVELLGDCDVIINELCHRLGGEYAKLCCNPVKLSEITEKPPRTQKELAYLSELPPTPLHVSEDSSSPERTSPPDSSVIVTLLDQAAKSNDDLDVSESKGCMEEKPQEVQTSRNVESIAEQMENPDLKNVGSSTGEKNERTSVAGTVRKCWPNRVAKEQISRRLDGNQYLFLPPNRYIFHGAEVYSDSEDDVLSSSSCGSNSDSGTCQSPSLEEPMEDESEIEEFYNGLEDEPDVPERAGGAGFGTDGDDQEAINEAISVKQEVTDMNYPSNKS
Outline: as §1

[5] = AUC (0 to t) in Sprague-Dawley rat at 10 mg/kg, po after 0.083 to 24 hrs by LC-MS/MS analysis; assay type: ADME, organism-based; conditions: in vivo
Outline: (§2)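 Male Sprague-Dawley rats, 6-8 weeks old. Dosing solution of 10 (PO) or 2 (IV) mg/mL in 5% DMSO, 10% Solutol and 85% saline, pH 7. Blood taken by cardiac puncture at 0.083–24 h (PO) or 0.25–24 h (IV). Plasma levels measured by LC-MS/MS. Values are mean ± SD, n = 3.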

[6] = target: T1, NAD-dependent protein deacylase sirtuin-6; assay: […] in human PANC1 cells assessed as reduction in H3K56ac levels incubated for 72 hrs by Western blot analysis; assay type: cell-based; conditions: PANC-1
Outline: (§3)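 Cells incubated 72 h with various compound concentrations; whole-cell RIPA lysates with protease inhibitors, BCA-normalised, separated on 12% SDS-PAGE, transferred to PVDF, blocked in 5% milk or BSA. Probed 10 h at 4 °C with antibodies to SIRT6, acetyl-H3K9/K18/K56, total H3, Lin28b, Myc, IGF2BP3, β-actin; HRP secondary, chemiluminescent detection.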

[7] = target: T1, NAD-dependent protein deacylase sirtuin-6; assay: Binding affinity to SIRT6 in human PANC1 cells assessed as protection of SIRT6 protein from temperature-dependent degradation at 25 uM incubated for 72 hrs by CETSA; assay type: cell-based; conditions: PANC-1
Outline: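 Cells treated with compound (25 μM) or DMSO for 72 h, washed, resuspended in PBS with protease inhibitor cocktail, split into aliquots heated 3 min at a temperature gradient. Lysed by three freeze–thaw cycles, centrifuged at 4 °C for 15 min; soluble SIRT6 in supernatant detected by western blot. Triplicate.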

PANC-1 = assay: Antitumor activity against human PANC1 cells xenografted in BALB/c nude mouse assessed as inhibition of tumor growth at 150 mg/kg/day, po for 30 days relative to control; assay type: functional; conditions: PANC-1, po, 720 h, read-out: TGI
Outline: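 Female BALB/c nude mice, 6-8 weeks old, injected subcutaneously in the right flank with 5×10^6–1×10^7 PANC-1 cells. At 130-150 mm³, mice randomized into 4 groups (n = 6) and dosed orally once daily for 30 days against vehicle. Tumor volume followed over time. Inhibition rate assessed against control.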

Homo sapiens = species on record: Homo sapiens; assay: Antiproliferative activity against human OCUT-2C cells assessed as reduction in cell viability incubated for 72 hrs by MTT assay; assay type: functional, cell-based
SW-620 = assay: Antiproliferative activity against human SW620 cells assessed as reduction in cell viability incubated for 72 hrs by MTT assay; assay type: functional, cell-based
MIA PaCa-2 = assay: Antiproliferative activity against human MIAPaCa2 cells assessed as reduction in cell viability incubated for 72 hrs by MTT assay; assay type: functional, cell-based
Outline: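 PDAC cells grown in DMEM or RPMI1640 with 10% FBS and penicillin/streptomycin at 37 °C, 5% CO2. Plated in triplicate, then treated with a concentration series for 72 h. Viability read by MTT. IC50 calculated from dose-response curves.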

[8] = Tmax in Sprague-Dawley rat at 10 mg/kg, po after 0.083 to 24 hrs by LC-MS/MS analysis; assay type: ADME, organism-based; conditions: in vivo
Outline: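 Male Sprague-Dawley rats, 6–8 weeks old, received a single dose of 10 mg/kg p.o. or 2 mg/kg i.v. The vehicle was 5% DMSO, 10% Solutol and 85% saline at pH 7. Blood was taken by cardiac puncture at 0.083–24 h (p.o.) or 0.25–24 h (i.v.), and plasma was measured by LC-MS/MS. Values are mean ± SD, n = 3.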

[9] = target: T1, NAD-dependent protein deacylase sirtuin-6; assay: In-vivo activation of SIRT6 in BALB/c nude mouse xenografted with human PANC1 cells assessed as reduction in H3K9Ac expression at 150 mg/kg/day, po for 30 days by IHC analysis; assay type: functional, organism-based; conditions: PANC-1
Outline: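 Female BALB/c nude mice (6–8 weeks) bearing subcutaneous PANC-1 xenografts (5×10⁶–1×10⁷ cells, right flank), randomised at 130–150 mm³ tumours; oral dosing daily for 30 days versus vehicle (n=6). Tumour tissue stained by immunohistochemistry.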

[10] = target: NAD-dependent protein deacetylase sirtuin-3, mitochondrial (Homo sapiens, UniProt Q9NTG7); assay: Inhibition of SIRT3 (unknown origin) by FDL assay
NAD-dependent protein deacetylase sirtuin-3, mitochondrial, sequence (Q9NTG7 whole entry): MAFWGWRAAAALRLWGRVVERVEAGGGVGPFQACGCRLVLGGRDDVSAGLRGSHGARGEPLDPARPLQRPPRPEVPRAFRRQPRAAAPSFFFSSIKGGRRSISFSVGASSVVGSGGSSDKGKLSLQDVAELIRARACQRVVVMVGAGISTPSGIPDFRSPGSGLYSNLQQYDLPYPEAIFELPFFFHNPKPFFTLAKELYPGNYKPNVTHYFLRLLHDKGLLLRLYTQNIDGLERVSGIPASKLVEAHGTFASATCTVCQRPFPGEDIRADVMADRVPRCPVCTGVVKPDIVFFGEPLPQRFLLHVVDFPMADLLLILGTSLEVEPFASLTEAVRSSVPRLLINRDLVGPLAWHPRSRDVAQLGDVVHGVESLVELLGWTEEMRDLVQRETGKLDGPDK
Outline: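 SIRT3 and SIRT5 tested by an outsourced FDL fluorogenic deacetylase assay, each from a different contract provider. The IC50 was determined for each enzyme, with concentrations going up to 200 μM.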

[11] = AUC (0 to infinity) in Sprague-Dawley rat at 10 mg/kg, po after 0.083 to 24 hrs by LC-MS/MS analysis; assay type: ADME, organism-based; set-up: dose 10 mg/kg, time infinity, route oral; conditions: in vivo
Outline: as §2

[12] = target: T1, NAD-dependent protein deacylase sirtuin-6; assay: […] in human BxPC3 cells assessed as reduction in H3K18ac levels incubated for 72 hrs by Western blot analysis; assay type: cell-based; conditions: BXPC-3
Outline: as §3

T1 sequence (Q8N6T7 whole entry): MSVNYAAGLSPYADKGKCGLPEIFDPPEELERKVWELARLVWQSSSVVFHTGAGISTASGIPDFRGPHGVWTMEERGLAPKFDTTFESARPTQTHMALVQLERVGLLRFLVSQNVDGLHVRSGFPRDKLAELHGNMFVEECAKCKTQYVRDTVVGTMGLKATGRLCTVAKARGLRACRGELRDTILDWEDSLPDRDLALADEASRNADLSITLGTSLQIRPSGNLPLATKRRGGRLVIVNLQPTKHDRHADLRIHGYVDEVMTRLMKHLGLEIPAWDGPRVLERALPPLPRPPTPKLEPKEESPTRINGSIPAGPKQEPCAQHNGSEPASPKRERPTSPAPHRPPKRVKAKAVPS

Structure (SMILES): O=C(NC(c1ccccc1)c1ccccc1)c1cc(-c2cc3ccccc3o2)nc2ccccc12
- Activity [1]: Active
- Activity [2]: Active
- Activity [3]: 1230%
- IC50 (Histone deacetylase 7): > 200 µM
- IC50 [4]: 171 µM
- AUCt [5]: 704.67 ng·mL·h
- inhibition [6]: Dose-dependent effect
- Activity [7]: Active
- inhibition in vivo at 150 mg/kg/day (PANC-1): 90.2%
- Activity (Homo sapiens): Active
- Activity (SW-620): Active
- Activity (MIA PaCa-2): Dose-dependent effect
- IC50 (MIA PaCa-2; MIA PaCa-2, 72 h): 7.1 µM
- Tmax [8]: 2 h
- Activity [9]: Active
- IC50 [10]: > 200 µM
- AUC [11]: 755.57 ng·mL·h
- inhibition [12]: Dose-dependent effect

— ChEMBL document CHEMBL4622973, “Discovery of Potent Small-Molecule SIRT6 Activators: Structure-Activity Relationship and Anti-Pancreatic Ductal Adenocarcinoma Activity” (J Med Chem, 2020)
